# Activity calls are given as the source filed them. No cut-off for these calls is given here.
# Tests used:
# [1] = Inhibition of beta-lactamase OXA-1 expressed in Escherichia coli BL21 (DE3) using nitrocefin substrate by spectrophotometry
# Summary of the method: (§1)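 Periplasmic OXA-1 (IPTG-induced, purified by isoelectric focusing ± gel filtration) assayed at 23°C in 50 mM sodium phosphate with 20 mM bicarbonate; 18 nM enzyme, 75 μM nitrocefin read at 482 nm with rising inactivator (penems 50–1,100 nM, tazobactam 50–3,000 μM). kobs from time-course fits plotted against inhibitor concentration gave kinact, then Ki.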
# [2] = Inhibition of beta-lactamase OXA-1 expressed in Escherichia coli DH10B assessed as reduction of piperacillin MIC at 4 mg/L
# Summary of the method: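 E. coli DH10B carrying plasmid RGN238 blaOXA-1 tested by agar dilution on Luria Bertani agar, 10⁴ CFU/spot from a Steers replicator; inhibitor held fixed at 4 μg/ml while piperacillin was raised in doubling dilutions.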
# [3] = Binding affinity to beta-lactamase OXA-1 expressed in Escherichia coli BL21 (DE3) assessed as compound-enzyme covalent attachment by electrospray ionization mass spectrometry
# Summary of the method: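 Purified OXA-1 (40 μM) incubated 15 min with 1.2 mM inhibitor (30:1 inhibitor:enzyme) in 20 mM diethanolamine, pH 8.6; protein diluted in acetonitrile-1% formic acid to 10 μM and analysed intact by nanospray ESI-QTOF MS; deconvoluted spectra compared with apo enzyme (theoretical mass 28,132 Da).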
# [4] = Ratio of Kinact to Ki for beta-lactamase OXA-1 expressed in Escherichia coli BL21 (DE3) using nitrocefin substrate by spectrophotometry; summary of the method: as §1
# [5] = Ratio of Kcat to Kinact for beta-lactamase OXA-1 expressed in Escherichia coli BL21 (DE3) using nitrocefin substrate by spectrophotometry
# Summary of the method: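 Partition ratio kcat/kinact set by turnover number: purified OXA-1 (40 μM) mixed 1:1 with inhibitor, 23°C, 50 mM sodium phosphate plus 20 mM bicarbonate, nitrocefin as reporter; inactivation followed up to 900 s and recovery of activity checked to 24 h.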
SMILES,Ki [1] [µM],Kinact [1] [s⁻¹],inhibition [2],inhibition [3],Ratio [4] [µM⁻¹ s⁻¹],Ratio [5]
O=C(O)C1=CS[C@@H]2/C(=C\c3cc4n(n3)CSCC4)C(=O)N12 [PENEM-2],0.012,0.11,Active,Active,9.2,0
C[C@]1(Cn2ccnn2)[C@H](C(=O)O)N2C(=O)C[C@H]2S1(=O)=O [TAZOBACTAM],80,0.12,,,0.0015,349
O=C(O)C1=CS[C@@H]2/C(=C\c3cc4n(n3)CSC4)C(=O)N12 [PENEM-1],0.045,0.13,Active,Active,2.9,0

# Reference: ChEMBL document CHEMBL1671863, “Inhibition of OXA-1 beta-lactamase by penems” (Antimicrob Agents Chemother, 2008)
